Test results reported in ChEMBL document CHEMBL3425425, “6-Substituted sulfocoumarins are selective carbonic anhdydrase IX and XII inhibitors with significant cytotoxicity against colorectal cancer cells” (J Med Chem, 2015).
Calls of active or inactive are those of the source. No cut-off for these calls is given here.

How the values were obtained:
Carbonic anhydrase 1 = Carbonic anhydrase 1 (Homo sapiens, UniProt P00915); assay: Inhibition of human recombinant carbonic anhdydrase-1 expressed in Escherichia coli pre-incubated for 6 hrs by stopped-flow CO2 hydration assay
Chain of Carbonic anhydrase 1 (P00915 whole entry): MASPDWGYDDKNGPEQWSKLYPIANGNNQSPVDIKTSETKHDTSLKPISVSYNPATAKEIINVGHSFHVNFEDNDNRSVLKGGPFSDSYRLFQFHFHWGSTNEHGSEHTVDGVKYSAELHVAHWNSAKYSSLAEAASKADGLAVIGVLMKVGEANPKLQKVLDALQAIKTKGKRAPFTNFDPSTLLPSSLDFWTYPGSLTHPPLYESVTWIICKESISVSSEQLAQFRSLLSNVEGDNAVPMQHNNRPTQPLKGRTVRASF

Carbonic anhydrase 2 = Carbonic anhydrase 2 (Homo sapiens, UniProt P00918); assay: Inhibition of human recombinant carbonic anhdydrase-2 expressed in Escherichia coli pre-incubated for 6 hrs by stopped-flow CO2 hydration assay
Carbonic anhydrase 9 = Carbonic anhydrase 9 (Homo sapiens, UniProt Q16790); assay: Inhibition of human recombinant carbonic anhdydrase-9 expressed in Escherichia coli pre-incubated for 6 hrs by stopped-flow CO2 hydration assay
HT-29 [1] = assay: Cytotoxicity against human HT-29 cells assessed as reduction in cell viability at 30 to 300 uM incubated for 16 to 72 hrs under normoxic conditions by MTT assay; assay type: functional, cell-based
Procedure, shortened: (§1)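 HT-29 cells were grown in high-glucose DMEM with 20% FBS at 37 °C and plated at 1 × 10^4/well. After 24 h they were exposed to 0, 30, 100 or 300 μM for 16, 48 or 72 h in normoxia (20% O2, air, 5% CO2). Washed cells got 1 mg/mL MTT for 30 min at 37 °C, formazan was dissolved in DMSO and A550 read. Untreated set at 100%. Quadruplicates, ≥3 cell batches; mean ± SEM.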

HT-29 [2] = assay: Cytotoxicity against human HT-29 cells assessed as reduction in cell viability at 30 to 300 uM incubated for 16 to 72 hrs under hypoxic conditions by MTT assay; assay type: functional, cell-based
Procedure, shortened: (§2)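 Cells were kept in high-glucose DMEM with 20% FBS at 37 °C, seeded at 1 × 10^4/well and treated 24 h later at 0–300 μM (0, 30, 100, 300) for 16, 48 or 72 h. Incubation was in a hypoxic chamber (0.1% O2, 5% CO2, residual N2). Viability was measured by MTT (1 mg/mL, 30 min, 37 °C), with DMSO-solubilized formazan read at 550 nm and expressed against untreated control = 100%. Mean ± SEM of three experiments.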

HT-29 [3] = assay: Cytotoxicity against human HT-29 cells assessed as reduction in cell viability at 100 uM incubated for 72 hrs under hypoxic conditions by MTT assay; assay type: functional, cell-based; procedure, shortened: as §2
HT-29 [4] = assay: Cytotoxicity against human HT-29 cells assessed as reduction in cell viability at 100 uM incubated for 72 hrs under normoxic conditions by MTT assay; assay type: functional, cell-based; procedure, shortened: as §1
HT-29 [5] = assay: Cytotoxicity against human HT-29 cells assessed as reduction in cell viability at 30 uM incubated for 16 hrs under normoxic conditions by MTT assay; assay type: functional, cell-based; procedure, shortened: as §1
HT-29 [6] = assay: Cytotoxicity against human HT-29 cells assessed as cell viability at 30 uM incubated for 72 hrs under normoxic conditions by MTT assay; assay type: functional; conditions: HT-29, 72 h, read-out: Activity; procedure, shortened: as §1
HT-29 [7] = assay: Cytotoxicity against human HT-29 cells assessed as cell viability at 100 uM incubated for 16 hrs under normoxic conditions by MTT assay; assay type: functional; conditions: HT-29, 16 h, read-out: Activity; procedure, shortened: as §1
HT-29 [8] = assay: Cytotoxicity against human HT-29 cells assessed as cell viability at 100 uM incubated for 48 hrs under normoxic conditions by MTT assay; assay type: functional; conditions: HT-29, 48 h, read-out: Activity; procedure, shortened: as §1
HT-29 [9] = assay: Cytotoxicity against human HT-29 cells assessed as cell viability at 100 uM incubated for 72 hrs under normoxic conditions by MTT assay; assay type: functional; conditions: HT-29, 72 h, read-out: Activity; procedure, shortened: as §1
HT-29 [10] = assay: Cytotoxicity against human HT-29 cells assessed as reduction in cell viability at 300 uM incubated for 16 to 72 hrs under normoxic conditions by MTT assay; assay type: functional, cell-based; procedure, shortened: as §1
HT-29 [11] = assay: Cytotoxicity against human HT-29 cells assessed as cell viability at 100 uM incubated for 72 hrs under hypoxic conditions by MTT assay; assay type: functional; conditions: HT-29, 72 h, read-out: Activity; procedure, shortened: as §2

SMILES	Ki (Carbonic anhydrase 1) [µM]	Ki (Carbonic anhydrase 2) [µM]	Ki (Carbonic anhydrase 9) [µM]	also measured
O=C(Nc1ccc2c(c1)C=CS(=O)(=O)O2)c1cccs1	> 10	> 10	0.0295	–
N#Cc1ccc2c(c1)C=CS(=O)(=O)O2	> 10	> 10	0.0338	–
C[N+](C)(C)c1ccc2c(c1)C=CS(=O)(=O)O2	> 10	> 10	0.0096	Activity (HT-29 [1]): inactive; Activity (HT-29 [2]): inactive
O=C(Nc1ccc2c(c1)C=CS(=O)(=O)O2)c1ccccc1Br	> 10	> 10	0.0097	Activity (HT-29 [3]): Active; Activity (HT-29 [4]): Active
O=C(Nc1ccc2c(c1)C=CS(=O)(=O)O2)c1ccncc1	> 10	> 10	0.0077	Activity (HT-29 [1]): inactive; Activity (HT-29 [2]): inactive
COc1ccc2c(c1)C=CS(=O)(=O)O2	> 10	> 10	0.0421	–
O=C(Nc1ccc2c(c1)C=CS(=O)(=O)O2)c1ccco1	> 10	> 10	0.033	–
O=C(Nc1ccc2c(c1)C=CS(=O)(=O)O2)c1cccnc1	> 10	> 10	0.0105	–
CC(C)(C)C(=O)Nc1ccc2c(c1)C=CS(=O)(=O)O2	> 10	> 10	0.0056	–
O=C(Nc1ccc2c(c1)C=CS(=O)(=O)O2)c1ccccc1	> 10	> 10	0.0066	Activity (HT-29 [5]): Active; viability at 30 µM (HT-29 [6]): 43%; viability at 100 µM (HT-29 [7]): 52%; viability at 100 µM (HT-29 [8]): 60%; viability at 100 µM (HT-29 [9]): 40%; Activity (HT-29 [10]): inactive; viability at 100 µM (HT-29 [11]): 35%
Cc1ccc(C(=O)Nc2ccc3c(c2)C=CS(=O)(=O)O3)cc1	> 10	> 10	0.009	–
O=C(Cc1ccccc1)Nc1ccc2c(c1)C=CS(=O)(=O)O2	> 10	> 10	0.0813	–
O=C(Nc1ccc2c(c1)C=CS(=O)(=O)O2)c1ccccc1I	> 10	> 10	0.0091	–
CC(=O)Nc1ccc2c(c1)C=CS(=O)(=O)O2	> 10	> 10	0.0172	–
